Measured values as given in ChEMBL document CHEMBL3992493, “New approach of delivering cytotoxic drugs towards CAIX expressing cells: A concept of dual-target drugs” (Eur J Med Chem, 2017).
The source made the active and inactive calls. The calls are words filed in the database; no cut-off is given here.

What was measured:
[1] = test system: MDCK; assay: Cytotoxicity against carbonic anhydrase 9 knockdown MDCK cells assessed as reduction in cell viability at 500 nM after 72 hrs under anoxic condition by Alamar blue assay; assay type: cell-based, Canis lupus familiaris; settings: dog, 0.5 µM
In short: (§1)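 MDCK CAIX+ or CAIX− cells, 24 h anoxic preincubation (≤0.02% O2, 5% CO2) in pre-equilibrated DMEM. ATR inhibitors (0.5% DMSO) applied for 72 h without irradiation, then washed off, and 72 h normoxic regrowth. Readout by 2 h alamarBlue conversion under normoxia.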

[2] = biological target: Carbonic anhydrase 1 (Homo sapiens, UniProt P00915); assay: Binding affinity to recombinant human carbonic anhydrase 1 after 15 mins by stopped-flow CO2 hydration assay
Sequence of Carbonic anhydrase 1 (P00915 whole entry): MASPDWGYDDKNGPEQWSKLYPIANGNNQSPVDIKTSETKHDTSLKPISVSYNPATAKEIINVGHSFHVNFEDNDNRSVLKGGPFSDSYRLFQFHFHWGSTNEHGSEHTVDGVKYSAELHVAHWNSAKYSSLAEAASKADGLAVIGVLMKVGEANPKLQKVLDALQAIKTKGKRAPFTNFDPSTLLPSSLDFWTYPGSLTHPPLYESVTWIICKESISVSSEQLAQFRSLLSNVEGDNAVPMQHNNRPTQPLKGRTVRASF

[3] = test system: MDCK; assay: Cytotoxicity against MDCK cells expressing carbonic anhydrase 9 assessed as reduction in cell viability at 500 nM after 72 hrs under anoxic condition by Alamar blue assay; assay type: functional, cell-based; settings: Canis lupus familiaris; in short: as §1
[4] = biological target: Carbonic anhydrase 2 (Homo sapiens, UniProt P00918); assay: Binding affinity to recombinant human carbonic anhydrase 2 after 15 mins by stopped-flow CO2 hydration assay
[5] = test system: MDCK; assay: Cytotoxicity against MDCK cells expressing carbonic anhydrase 9 assessed as reduction in cell viability at 500 nM pretreated for 1 hr followed by 2 Gy irradiation under normoxic condition by Alamar blue assay; assay type: functional, cell-based; settings: Canis lupus familiaris
In short: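 MDCK CAIX+ cells (human CAIX transfected) under normoxia (21% O2, 5% CO2). ATR inhibitors in 0.5% DMSO added 1 h before X-irradiation with 2 Gy. Exposure 72 h total, medium replaced, then 72 h further growth. Viability by 2 h alamarBlue conversion in normoxia.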

[6] = test system: MDCK; assay: Cytotoxicity against MDCK cells expressing carbonic anhydrase 9 assessed as reduction in cell viability at 500 nM pretreated for 72 hrs followed by 72 hrs incubation under normoxic condition by Alamar blue assay; assay type: functional, cell-based; settings: Canis lupus familiaris
In short: (§2)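 MDCK cells transfected with human CAIX or scrambled vector, normoxia (21% O2, 5% CO2). ATR inhibitors in 0.5% DMSO for 72 h, medium replaced, cells grown a further 72 h. Viability from 2 h alamarBlue conversion in normoxia.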

[7] = test system: MDCK; assay: Cytotoxicity against carbonic anhydrase 9 knockdown MDCK cells assessed as reduction in cell viability at 500 nM pretreated for 72 hrs followed by 72 hrs incubation under normoxic condition by Alamar blue assay; assay type: cell-based, Canis lupus familiaris; settings: dog, 0.5 µM; in short: as §2
[8] = biological target: Carbonic anhydrase 12 (Homo sapiens, UniProt O43570); assay: Binding affinity to recombinant human carbonic anhydrase 12 after 15 mins by stopped-flow CO2 hydration assay
Sequence of Carbonic anhydrase 12 (O43570 whole entry): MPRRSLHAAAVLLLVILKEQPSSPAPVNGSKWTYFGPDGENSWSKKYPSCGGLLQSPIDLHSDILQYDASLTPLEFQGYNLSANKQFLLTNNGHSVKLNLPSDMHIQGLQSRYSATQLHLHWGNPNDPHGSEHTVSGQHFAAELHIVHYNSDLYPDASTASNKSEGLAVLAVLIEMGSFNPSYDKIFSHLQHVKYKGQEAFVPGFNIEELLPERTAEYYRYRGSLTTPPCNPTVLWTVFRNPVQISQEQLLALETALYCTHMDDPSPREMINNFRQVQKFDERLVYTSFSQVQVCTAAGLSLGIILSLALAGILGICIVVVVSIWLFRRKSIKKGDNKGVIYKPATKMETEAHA

[9] = biological target: Carbonic anhydrase 9 (Homo sapiens, UniProt Q16790); assay: Binding affinity to recombinant human carbonic anhydrase 9 after 15 mins by stopped-flow CO2 hydration assay
[10] = test system: MDCK; assay: Cytotoxicity against carbonic anhydrase 9 knockdown MDCK cells assessed as reduction in cell viability at 500 nM pretreated for 1 hr followed by 4 Gy irradiation under anoxic condition by Alamar blue assay; assay type: cell-based, Canis lupus familiaris; settings: dog, 0.5 µM
In short: (§3)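 MDCK cells with or without CAIX, pre-exposed 24 h to anoxia (≤0.02% O2, 5% CO2, balance N2) in pre-equilibrated DMEM. ATR inhibitors in 0.5% DMSO added 1 h before 4 Gy X-irradiation. Exposure 72 h total, medium replaced, then 72 h normoxic regrowth. Viability by 2 h alamarBlue in normoxia.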

[11] = test system: MDCK; assay: Cytotoxicity against MDCK cells expressing carbonic anhydrase 9 assessed as reduction in cell viability at 500 nM pretreated for 1 hr followed by 4 Gy irradiation under anoxic condition by Alamar blue assay; assay type: functional, cell-based; settings: Canis lupus familiaris; in short: as §3
[12] = test system: MDCK; assay: Cytotoxicity against MDCK cells expressing carbonic anhydrase 9 assessed as reduction in cell viability after 72 hrs under normoxic condition by Alamar blue assay; assay type: functional, cell-based; settings: Canis lupus familiaris
[13] = test system: MDCK; assay: Cytotoxicity against carbonic anhydrase 9 knockdown MDCK cells assessed as reduction in cell viability after 72 hrs under hypoxic condition by Alamar blue assay; assay type: cell-based; settings: Canis lupus familiaris
[14] = test system: MDCK; assay: Cytotoxicity against MDCK cells expressing carbonic anhydrase 9 assessed as reduction in cell viability after 72 hrs under hypoxic condition by Alamar blue assay; assay type: functional, cell-based; settings: Canis lupus familiaris
[15] = test system: MDCK; assay: Cytotoxicity against carbonic anhydrase 9 knockdown MDCK cells assessed as reduction in cell viability after 72 hrs under normoxic condition by Alamar blue assay; assay type: cell-based; settings: Canis lupus familiaris
[16] = test system: MDCK; assay: Cytotoxicity against MDCK cells expressing carbonic anhydrase 9 assessed as reduction in cell viability preincubated for 2 hrs followed by 72 hrs incubation under normoxic condition by Alamar blue assay; assay type: functional, cell-based; settings: Canis lupus familiaris
In short: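 CAIX-overexpressing or scrambled-vector MDCK cells in DMEM/10% FBS, attached overnight, held 24 h at 21% O2/5% CO2. Drug added (0.5% DMSO vehicle) for 2 h, washed off, then 72 h further normoxic growth. Viability measured by 2 h alamarBlue conversion under normoxia.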

[17] = test system: MDCK; assay: Cytotoxicity against MDCK cells expressing carbonic anhydrase 9 assessed as reduction in cell viability after 2 hrs under hypoxic condition by Alamar blue assay; assay type: functional, cell-based; settings: Canis lupus familiaris
In short: (§4)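 MDCK cells transfected with human CAIX (CAIX+) or scrambled control vector (CAIX−), in DMEM/10% FBS, seeded and attached overnight. Medium replaced with pre-equilibrated hypoxic DMEM (0.2% O2, 5% CO2) for 24 h. Compounds in DMSO (0.5%) added for 2 h, then washed off. Cells regrown 72 h in normoxia. Viability read by alamarBlue conversion for 2 h under normoxia.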

[18] = test system: MDCK; assay: Cytotoxicity against carbonic anhydrase 9 knockdown MDCK cells assessed as reduction in cell viability after 2 hrs under hypoxic condition by Alamar blue assay; assay type: cell-based; settings: Canis lupus familiaris; in short: as §4
[19] = test system: MDCK; assay: Cytotoxicity against carbonic anhydrase 9 knockdown MDCK cells assessed as reduction in cell viability preincubated for 2 hrs followed by 72 hrs incubation under normoxic condition by Alamar blue assay; assay type: cell-based; settings: Canis lupus familiaris
[20] = test system: HCT-116; assay: Effect on mitochondrial respiration in human HCT116 cells expressing carbonic anhydrase 9 assessed as reduction in oxygen consumption rate at 0.5 mM […]; assay type: functional, cell-based
[21] = test system: MDCK; assay: Cytotoxicity against MDCK cells expressing carbonic anhydrase 9 assessed as reduction in cell viability at 50 nM after 72 hrs under anoxic condition by Alamar blue assay; assay type: functional, cell-based; settings: Canis lupus familiaris
In short: (§5)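 ATR inhibitor without irradiation: MDCK CAIX+ or scrambled-control CAIX− cells were preconditioned 24 h at ≤0.02% O2 (anoxia) or 21% O2. Compound was added in 0.5% DMSO for 72 h, then washed off. Cells regrew 72 h under normoxia, followed by 2 h alamarBlue conversion. Viability is relative to control.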

[22] = test system: MDCK; assay: Cytotoxicity against carbonic anhydrase 9 knockdown MDCK cells assessed as reduction in cell viability at 50 nM pretreated for 1 hr followed by 4 Gy irradiation under anoxic condition by Alamar blue assay; assay type: cell-based, Canis lupus familiaris; settings: dog, 0.05 µM
In short: (§6)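 ATR inhibitor plus radiation: MDCK CAIX+/CAIX− cells were preconditioned 24 h under normoxia (21% O2) or anoxia (≤0.02% O2). Compound in 0.5% DMSO was added 1 h before X-irradiation, 2 Gy normoxic or 4 Gy anoxic. Total compound exposure was 72 h, then washout and 72 h normoxic regrowth. Readout was 2 h alamarBlue conversion, as relative viability.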

[23] = test system: MDCK; assay: Cytotoxicity against MDCK cells expressing carbonic anhydrase 9 assessed as reduction in cell viability at 50 nM pretreated for 1 hr followed by 4 Gy irradiation under anoxic condition by Alamar blue assay; assay type: functional, cell-based; settings: Canis lupus familiaris; in short: as §6
[24] = test system: MDCK; assay: Cytotoxicity against MDCK cells expressing carbonic anhydrase 9 assessed as reduction in cell viability at 50 nM pretreated for 1 hr followed by 2 Gy irradiation under normoxic condition by Alamar blue assay; assay type: functional, cell-based; settings: Canis lupus familiaris; in short: as §6
[25] = test system: MDCK; assay: Cytotoxicity against carbonic anhydrase 9 knockdown MDCK cells assessed as reduction in cell viability at 50 nM pretreated for 72 hrs followed by 72 hrs incubation under normoxic condition by Alamar blue assay; assay type: cell-based, Canis lupus familiaris; settings: dog, 0.05 µM; in short: as §5
[26] = test system: MDCK; assay: Cytotoxicity against carbonic anhydrase 9 knockdown MDCK cells assessed as reduction in cell viability at 50 nM after 72 hrs under anoxic condition by Alamar blue assay; assay type: cell-based, Canis lupus familiaris; settings: dog, 0.05 µM; in short: as §5
[27] = test system: MDCK; assay: Cytotoxicity against MDCK cells expressing carbonic anhydrase 9 assessed as reduction in cell viability at 50 nM pretreated for 72 hrs followed by 72 hrs incubation under normoxic condition by Alamar blue assay; assay type: functional, cell-based; settings: Canis lupus familiaris; in short: as §5

SMILES | Ki [2] [µM] | Ki [4] [µM] | Ki [8] [µM] | Ki [9] [µM] | IC50 [16] [µM] | IC50 [17] [µM] | IC50 [18] [µM] | IC50 [19] [µM] | other results
CS(=O)(=O)c1ccc(-c2cnc(N)c(C(=O)Nc3ccccc3)n2)cc1 | > 50 | > 50 | > 50 | > 50 | – | – | – | – | Activity [1]: Toxic; Activity [3]: Active; Activity [5]: Active; Activity [6]: Active; Activity [7]: Toxic; Activity [10]: Non-Toxic; Activity [11]: Active
Cn1nnc2c(C(=O)NCc3ccc(S(N)(=O)=O)cc3)ncn2c1=O | – | – | – | 0.271 | – | – | – | – | IC50 [12]: > 1000 µM; IC50 [13]: > 1000 µM; IC50 [14]: > 1000 µM; IC50 [15]: > 1000 µM
NS(=O)(=O)c1ccc(NC(=O)CCCc2ccc(N(CCCl)CCCl)cc2)cc1 | 0.073 | 0.009 | 0.689 | 0.172 | 87 | 95 | 100 | 100 | –
NS(=O)(=O)c1ccc(CCNc2n[n+]([O-])c3cc4c(cc3[n+]2[O-])CCC4)cc1 | – | – | – | 0.307 | > 300 | > 300 | > 300 | > 300 | –
N=C(N)NC(=N)NCCc1ccccc1 | – | – | – | – | – | – | – | – | Activity [20]: Active
NS(=O)(=O)c1ccc(CNC(=O)OCCCCc2ccc(N(CCCl)CCCl)cc2)cc1 | 6.14 | 0.265 | 9.57 | 4.13 | 98 | 100 | 52 | 86 | –
NS(=O)(=O)c1ccc(CCNC(=O)CCCc2ccc(N(CCCl)CCCl)cc2)cc1 | 8.4 | 0.45 | 10.2 | 4.61 | 100 | 100 | 18 | 18 | –
NS(=O)(=O)c1ccc(CCNc2n[n+]([O-])c3ccccc3[n+]2[O-])cc1 | – | – | – | 0.383 | > 300 | > 300 | 300 | > 300 | –
NS(=O)(=O)c1ccc(NC(=O)OCCCCc2ccc(N(CCCl)CCCl)cc2)cc1 | 5.58 | 0.553 | 9.38 | 2.74 | 56 | 62 | 8 | 8 | –
NS(=O)(=O)c1ccc(CCNC(=O)OCCCCc2ccc(N(CCCl)CCCl)cc2)cc1 | 5.67 | 0.504 | 13.6 | 3.85 | 99 | 100 | 81 | 89 | –
Cn1nnc2c(C(=O)Nc3nnc(S(N)(=O)=O)s3)ncn2c1=O | – | – | – | 0.176 | – | – | – | – | IC50 [12]: > 1000 µM; IC50 [13]: > 1000 µM; IC50 [14]: > 1000 µM; IC50 [15]: > 1000 µM
Nc1n[n+]([O-])c2ccccc2[n+]1[O-] [TIRAPAZAMINE] | > 50 | > 50 | > 50 | > 50 | > 300 | 95 | < 50 | > 300 | –
NS(=O)(=O)c1ccc(CNC(=O)CCCc2ccc(N(CCCl)CCCl)cc2)cc1 | 5.95 | 0.747 | 7.34 | 8.97 | 98 | 92 | 14 | 18 | –
O=C(O)CCCc1ccc(N(CCCl)CCCl)cc1 [CHLORAMBUCIL] | > 50 | > 50 | > 50 | > 50 | > 100 | > 100 | 100 | 93 | –
CNCc1ccc(-c2cc(-c3nc(-c4ccc(S(=O)(=O)C(C)C)cc4)cnc3NS(N)(=O)=O)on2)cc1 | > 50 | > 50 | > 50 | > 50 | – | – | – | – | Activity [21]: Active; Activity [22]: Non-Toxic; Activity [23]: inactive; Activity [24]: inactive; Activity [25]: Toxic; Activity [26]: Toxic; Activity [27]: Active
Cn1nnc2c(C(=O)NCCc3ccc(S(N)(=O)=O)cc3)ncn2c1=O | – | – | – | 0.0371 | – | – | – | – | IC50 [12]: > 1000 µM; IC50 [13]: > 1000 µM; IC50 [14]: > 1000 µM; IC50 [15]: > 1000 µM
